≈ marks a conversion by molar mass, not a printed value.
How the values were obtained:
Bacillus subtilis [1] = experiment: Antibiofilm activity against Bacillus subtilis MTCC 121 incubated for 24 hrs under static condition by crystal violet staining-based assay; assay type: functional
Procedure, shortened: (§1)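 Strains grown overnight in tryptone soy broth with 0.5% glucose. Compound (250 to 0) mixed with inoculum at 5 × 10^5 CFU/mL in polystyrene microtiter plates. Non-adherent cells washed off with PBS; wells stained with 0.1% crystal violet, dye solubilised in 95% ethanol, absorbance read at 540 nm. IC50 for 50% biofilm inhibition taken from dose-response curves. Triplicates, mean ± S.D.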

Candida albicans [2] = experiment: Antifungal activity against Candida albicans MTCC 3017 after 24 hrs by well diffusion method; assay type: functional; conditions: MTCC 3017, 24 h
Procedure, shortened: (§2)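 Candida/Issatchenkia lawns (0.1 mL suspension) on Mueller-Hinton agar; 6.0 mm bored wells receive compound across a 250 to 0.48 per-well dose range, methanol as negative control. Plates kept 24 h at 30 °C. MIC is the lowest concentration producing a visible inhibition zone. Duplicate runs, mean values.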

Escherichia coli = experiment: Bactericidal activity against Escherichia coli MTCC 739 after 24 hrs; assay type: functional; conditions: MTCC 739, 24 h
Procedure, shortened: (§3)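 Broth macrodilution in Mueller Hinton broth, compound serially diluted from 150 down to 0. Overnight bacterial culture added to a final 1.5 × 10^8 CFU/mL (0.5 McFarland), 24 h at 37 °C. Suspension then subcultured onto Mueller Hinton agar for 24 h at 37 °C. MBC is the lowest concentration killing the strain. Duplicates.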

Pseudomonas aeruginosa = experiment: Antibiofilm activity against Pseudomonas aeruginosa MTCC 2453 incubated for 24 hrs under static condition by crystal violet staining-based assay; assay type: functional; procedure, shortened: as §1
Candida albicans [3] = experiment: Fungicidal activity against Candida albicans MTCC 7315 after 24 hrs; assay type: functional; conditions: MTCC 7315, 24 h
Procedure, shortened: (§4)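 Candida grown overnight in Mueller Hinton broth. Compound serially diluted in the same broth from 150 to 0 and inoculated to a final 1.5 × 10^8 CFU/mL (0.5 McFarland), then 24 h at 37 °C. Tube contents plated onto Mueller Hinton agar for 24 h at 37 °C. MFC is the lowest concentration killing the yeast. Duplicates.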

Candida albicans [4] = experiment: Fungicidal activity against Candida albicans MTCC 3958 after 24 hrs; assay type: functional; conditions: MTCC 3958, 24 h; procedure, shortened: as §4
Candida albicans [5] = experiment: Fungicidal activity against Candida albicans MTCC 227 after 24 hrs; assay type: functional; conditions: MTCC 227, 24 h; procedure, shortened: as §4
Candida albicans [6] = experiment: Antifungal activity against Candida albicans MTCC 854 after 24 hrs by well diffusion method; assay type: functional; conditions: MTCC 854, 24 h; procedure, shortened: as §2
Staphylococcus aureus [7] = experiment: Antibacterial activity against Staphylococcus aureus MTCC 96 after 24 hrs by well diffusion method; assay type: functional; conditions: MTCC 96, 24 h
Procedure, shortened: (§5)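 Bacteria spread (0.1 mL suspension) on Mueller-Hinton agar; 6.0 mm wells loaded with compound over a 250 to 0.48 per-well dose range, methanol as negative control. Incubated 24 h at 37 °C. MIC taken as the lowest concentration still giving an inhibition zone. Duplicates, mean reported.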

Micrococcus luteus = experiment: Antibiofilm activity against Micrococcus luteus MTCC 2470 incubated for 24 hrs under static condition by crystal violet staining-based assay; assay type: functional; procedure, shortened: as §1
[8] = Antifungal activity against Candida parapsilosis MTCC 1744 after 24 hrs by well diffusion method; assay type: functional; procedure, shortened: as §2
Candida albicans [9] = experiment: Antifungal activity against Candida albicans MTCC 3958 after 24 hrs by well diffusion method; assay type: functional; conditions: MTCC 3958, 24 h; procedure, shortened: as §2
Candida albicans [10] = experiment: Antifungal activity against Candida albicans MTCC 7315 after 24 hrs by well diffusion method; assay type: functional; conditions: MTCC 7315, 24 h; procedure, shortened: as §2
Bacillus subtilis [11] = experiment: Bactericidal activity against Bacillus subtilis MTCC 121 after 24 hrs; assay type: functional; conditions: MTCC 121, 24 h; procedure, shortened: as §3
Raoultella planticola [12] = experiment: Bactericidal activity against Klebsiella planticola MTCC 530 after 24 hrs; assay type: functional; conditions: MTCC 530, 24 h; procedure, shortened: as §3
Candida albicans [13] = experiment: Antifungal activity against Candida albicans MTCC 227 after 24 hrs by well diffusion method; assay type: functional; conditions: MTCC 227, 24 h; procedure, shortened: as §2
Staphylococcus aureus [14] = experiment: Antibiofilm activity against Staphylococcus aureus MTCC 96 incubated for 24 hrs under static condition by crystal violet staining-based assay; assay type: functional; procedure, shortened: as §1
Candida albicans [15] = experiment: Fungicidal activity against Candida albicans MTCC 854 after 24 hrs; assay type: functional; conditions: MTCC 854, 24 h; procedure, shortened: as §4
Candida albicans [16] = experiment: Antifungal activity against Candida albicans MTCC 1637 after 24 hrs by well diffusion method; assay type: functional; conditions: MTCC 1637, 24 h; procedure, shortened: as §2
Raoultella planticola [17] = experiment: Antibacterial activity against Klebsiella planticola MTCC 530 after 24 hrs by well diffusion method; assay type: functional; conditions: MTCC 530, 24 h; procedure, shortened: as §5
Candida albicans [18] = experiment: Fungicidal activity against Candida albicans MTCC 3018 after 24 hrs; assay type: functional; conditions: MTCC 3018, 24 h; procedure, shortened: as §4
[19] = Antifungal activity against Candida krusei MTCC 3020 after 24 hrs by well diffusion method; assay type: functional; conditions: Pichia kudriavzevii; procedure, shortened: as §2
[20] = Cytotoxicity against human SKOV3 cells assessed as cell growth inhibition by MTT assay; assay type: functional, cell-based; conditions: SK-OV-3
[Candida] aaseri = Antifungal activity against Candida aaseri MTCC 1962 after 24 hrs by well diffusion method; assay type: functional; conditions: Yamadazyma aaseri, MTCC 1962, 24 h; procedure, shortened: as §2
Candida albicans [21] = experiment: Fungicidal activity against Candida albicans MTCC 1637 after 24 hrs; assay type: functional; conditions: MTCC 1637, 24 h; procedure, shortened: as §4

IC50 (Bacillus subtilis [1]): 2.6 µg/mL (≈ 12 µM)
MIC (Candida albicans [2]): 15.6 µg/mL (≈ 71.8 µM)
MIC (Candida albicans [6]): 15.6 µg/mL (≈ 71.8 µM)
MIC (Staphylococcus aureus [7]): 7.8 µg/mL (≈ 35.9 µM)
IC50 (Micrococcus luteus): 2.3 µg/mL (≈ 10.6 µM)
MIC [8]: 31.2 µg/mL (≈ 144 µM)
MIC (Candida albicans [9]): 7.8 µg/mL (≈ 35.9 µM)
MIC (Candida albicans [10]): 31.2 µg/mL (≈ 144 µM)
MIC (Candida albicans [13]): 15.6 µg/mL (≈ 71.8 µM)
IC50 (Staphylococcus aureus [14]): 4.5 µg/mL (≈ 20.7 µM)
MIC (Candida albicans [16]): 7.8 µg/mL (≈ 35.9 µM)
MIC [19]: 7.8 µg/mL (≈ 35.9 µM)
MIC ([Candida] aaseri): 15.6 µg/mL (≈ 71.8 µM)
SMILES: CCCCCCCCC[C@H](O)[C@H](N)CO
MBC (Escherichia coli): 15.6 µg/mL (≈ 71.8 µM)
INH (Pseudomonas aeruginosa): 3.9 µg/mL
MFC (Candida albicans [3]): 62.5 µg/mL (≈ 288 µM)
MFC (Candida albicans [4]): 15.6 µg/mL (≈ 71.8 µM)
MFC (Candida albicans [5]): 31.2 µg/mL (≈ 144 µM)
MBC (Bacillus subtilis [11]): 7.8 µg/mL (≈ 35.9 µM)
MBC (Raoultella planticola [12]): 31.2 µg/mL (≈ 144 µM)
MFC (Candida albicans [15]): 15.6 µg/mL (≈ 71.8 µM)
MIC (Raoultella planticola [17]): 15.6 µg/mL (≈ 71.8 µM)
MFC (Candida albicans [18]): 15.6 µg/mL (≈ 71.8 µM)
IC50 [20]: 33.6 µM
MFC (Candida albicans [21]): 15.6 µg/mL (≈ 71.8 µM)
